T cruzi repl: blocks replication of Trypanosoma cruzi | T. cruzi beta-gal in NIH3T3, luminescence, 90 h | inhibition, % (concentration not given with the values) | hit rate 1.4% among 300,000 | AID 1885;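 active means mean inhibition across valid replicates above about 55%, limit read from the data; inconclusive means mean below that limit but half or more replicates reach it; inactive means mean below it, under half of replicates reach it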;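 further: signal also drops with host cell toxicity which is not excluded here; 0% = plate median of DMSO wells and 100% = zero luminescence signal; higher percent means less beta-gal luminescence so fewer parasites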
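compound dosing = single 50 nL compound addition per well in DMSO | material = NIH/3T3 host cells with β-galactosidase reporter T. cruzi | input = 5,000 host fibroblasts per well | timing = ≥90 h infection period, 3 h prior cell attachment | read-out basis = percent inhibition of parasite-derived β-gal signal | detection = GalScreen β-gal luminescence, detergent lysis, 60 min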
CSC inhib: blocks cancer stem cells; cancer stem cell-like cells viability, luminescence; hit rate 1.1% among 300,000; AID 2717; inhibition, % at 7.5 µM; in the data active means inhibition above about 75%; inconclusive means no clear call, values can overlap the other calls; tested in HMLE shEcad cells
UPR CHOP act: activators of apoptotic arm of unfolded protein response (CHOP). CHO-CHOP luciferase reporter, UPR activation, luminescence; percent of tunicamycin response over DMSO baseline. hit rate 0.34% among 330,000. activation, % at 10 µM;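 active means at 10 µM dose, activation of 40% or more, normalized to positive control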;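 further: 100% = tunicamycin at 10 µg/mL and 0% = DMSO alone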
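measured by = luciferase luminescence | assay system = CHO-CHOP cells, stable luciferase reporter of PERK-eIF2a-CHOP signalling | amount = 500 reporter cells seeded per well | timing = 6 h compound exposure at 37 °C after overnight seeding | controls = positive tunicamycin 10 µg/mL, negative DMSO alone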
XBP1 UPR activ: adaptive UPR (XBP1) activation; CHO-XBP1 luciferase reporter, IRE1-XBP1 UPR activation, luminescence; percent of tunicamycin response, DMSO as zero; activation, % at 20 µM; hit rate 0.33% among 330,000;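 active means versus positive control, 20 µM dose yields 30% or more activation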;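 further: 100% = tunicamycin at 10 µg/mL and 0% = DMSO only wells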
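Assay system: CHO-XBP1 luciferase reporter cells; Schedule: 6 h treatment, 37 °C; Detection: glow luminescence from Steady-Glo reagent; Benchmarks: high control tunicamycin 10 µg/mL final, low control DMSO vehicle only.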
Mdm2 MdmX PPI: inhibitors of human Mdm2/MdmX interaction. O15151+Q00987. SaOS-2 split-luciferase Mdm2/MdmX complementation, luminescence. inhibition, % at 8 µM. hit rate 3% among 330,000. AID 485346;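 active means inhibition of at least 50% at 8 µM in the primary screen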
Beta apoptosis: beta cell apoptosis inhibition. INS-1E cytokine-induced death, ATP luminescence, 48 h; percent of positive-control rescue, neutral wells zero. protection from apoptosis, % (test concentration not listed). hit rate 0.8% among 300,000;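 active means Every replicate reaches about 75%, or at least half do and their mean reaches it too, limit read from the data; inconclusive means At least half of replicates reach the limit but their mean does not; inactive means Under half of replicates reach the limit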;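 further: 0% = cytokine-treated negative control wells and 100% = positive control rescue; higher means more ATP so stronger rescue from cytokine killing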
Mdm2-MdmX conf: human Mdm2/MdmX binding inhibition, confirmed; shares compounds with Mdm2 MdmX PPI; inhibition, % at 8 µM; hit rate 55% among 10,000; AID 489028; luminescent assay; in the data active means inhibition above about 40%
FLuc counter: full-length luciferase inhibition in Mdm2/MdmX counter-screen. shares compounds with Mdm2 MdmX PPI. hit rate 77% among 6,200. inhibition, % at 8 µM. SaOS-2 full-length luciferase counterscreen, luminescence. AID 504607;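 active means mean inhibition at 8 µM reaching about 37%, which flags the compound as non-specific, limit read from the data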;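 further: p53-null SaOS-2 cells with luciferase driven by a doxycycline-inducible promoter; compound on cells about two nights before reading with doxycycline added after day one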
Active calls of the source: *; ? = inconclusive; . = no result given. Rows were chosen to be rich in hits. Some 5% of all compounds tested hit in one or more screens of this group.

SMILES	T cruzi repl	CSC inhib	UPR CHOP act	XBP1 UPR activ	Mdm2 MdmX PPI	Beta apoptosis	Mdm2-MdmX conf	FLuc counter
Oc1ccccc1N=Cc1c(O)ccc2oc3c(c12)CCCC3	-0.5	17.0	-0.9	-3.1	51.9*	-2.3	43.6*	71.7*
Cc1cc(Nc2nc3ccccc3nc2Cl)n(-c2ccc([N+](=O)[O-])cc2)n1	55.5*	34.5	0.6	0.6	95.9*	76.8*	48.9*	51.5*
CCCCN(C)CCCNC(=O)c1cc(-c2cccnc2)nc2ccccc12	47.2	-0.2	1.4	-6.9	-24.0	1.7	.	.
COc1ccccc1Cn1c(=O)c2ccccc2n2c(Sc3ncnc4sccc34)nnc12	18.9	10.5	4.5	5.7	76.0*	-27.2	30.1	.
O=[N+]([O-])c1cc(C=Nc2cccc3c(O)cccc23)ccc1Cl	11.5	.	2.8	4.2	26.0	25.9	.	.
Cc1sc2nc(C3CCCCC3)nc(SCC(=O)N3CC(=O)Nc4ccccc43)c2c1C	-13.6	-1.9	1.9	6.2	55.7*	-7.2	18.1	.
COc1ccccc1NS(=O)(=O)c1cc(NC(=O)c2ccc(Cl)nc2)ccc1N1CCCC1	.	0.6	3.1	4.1	21.5	27.9	.	.
CC(C)Cn1c(N)c(C(=O)CSc2cc(Cl)ccc2Cl)c(=O)n(C)c1=O	-6.3	36.9	4.9	4.0	68.8*	23.7	-2.3	.
Cc1noc(C(=O)Nc2cccc(O)c2)c1Cl	7.9	4.8	6.2	0.1	-14.0	4.3	.	.
COc1cc(OC)c(C(=O)/C=C/c2ccc(OCc3ccccc3)c(OC)c2)c(OC)c1	27.7	.	2.1	-4.7	60.4*	.	22.4	.
O=[N+]([O-])c1cc(C(F)(F)F)ccc1-n1nnc2ccccc21	-12.8	8.7	-0.8	-0.9	64.1*	-9.9	9.7	.
Cc1cc(C)cc(NC2=NC3(CCCCC3)N=C(N)N2)c1	1.0	53.1	-1.6	1.2	59.3*	-0.8	53.0*	73.0*
Cc1ccc(NC2=C/C(=N\S(=O)(=O)c3cccs3)c3ccccc3C2=O)c(C)c1	56.8*	-6.2	-4.0	-2.9	84.5*	114.3*	100.0*	51.9*
CC(C)(C)NC(=O)CN(c1cccc([N+](=O)[O-])c1)S(=O)(=O)c1ccccc1	4.4	6.3	-1.3	0.7	22.1	.	.	.
O=C(N/N=C/c1cccc(F)c1)c1cc(-c2ccco2)nc2ccccc12	-17.3	20.5	2.4	-2.1	-11.1	.	.	.
Cc1[nH]nc2c1C(c1cc(Br)cs1)C(C#N)=C(N)O2 (stereo not drawn)	-0.3	23.1	17.5	6.6	70.0*	-10.3	29.8	.
CC1CN(C(=O)c2ccccc2)c2ccccc2NC1=O (stereo not drawn)	-3.7	-12.2	1.0	-1.5	2.5	-2.6	.	.
COc1ccc(/C=C/c2nc(S(=O)(=O)c3ccccc3)c(N(C)C)o2)cc1	8.9	-24.3	-0.5	-3.1	15.5	1.7	.	.
C=CCC1(CC=C)CCCN1C(=O)c1cc(COc2ccccc2SC)on1	10.2	-8.4	0.3	-8.3	7.6	1.7	.	.
NC(=O)CN1CCOCCOCCN(CC(N)=O)CCOCCOCC1	-4.1	-5.6	-0.9	0.1	25.9	0.3	.	.
O=C(NC(CSCc1ccccc1)C(=O)N/N=C/c1ccc(O)cc1O)c1ccc([N+](=O)[O-])cc1 (stereo not drawn)	26.1	105.3*	-2.0	-2.1	65.0*	78.5*	74.0*	34.3
CCN(CC)c1ccc(/C=N/Nc2nc3ccccc3[nH]2)c(O)c1	59.0*	101.1*	13.3	23.5	58.5*	122.1*	74.2*	39.6*
O=C1C(c2ccnc3ccccc23)=C(O)c2ccccc21	39.5	-7.0	-7.5	-12.4	51.7*	6.7	-24.6	.
CN(O)/C=C1\C(=O)Nc2ccccc21	-10.6	-11.4	1.3	-0.9	3.7	-22.4	.	.
